{"data": "Published values pooled from the literature", "LRRK2 G2019S": "Leucine-rich repeat serine/threonine-protein kinase 2 (LRRK2, Homo sapiens, UniProt Q5S007, G2019S)", "LRRK2": "Leucine-rich repeat serine/threonine-protein kinase 2 (LRRK2, Homo sapiens, UniProt Q5S007)", "note": "Protocols differ between the studies behind these lines."}
{"Structure (SMILES)": "COc1ccc2[nH]c3c4[nH]c5ccc(OC)cc5c4c4c(c3c2c1)C(=O)NC4=O", "target": "LRRK2 G2019S", "test": "binding", "conditions": "1 µM", "quantity": "remaining binding", "result": "2.6%"}
{"Structure (SMILES)": "C[C@]1(O)CCCN(c2nc(Nc3ccc(S(=O)(=O)N[C@H]4CC[C@H](CN5CCN(c6ccc(C7CCC(=O)NC7=O)cc6F)CC5)CC4)cc3F)ncc2C(F)(F)F)C1 (stereo partly drawn)", "target": "LRRK2", "test": "binding, competition with immobilised ligand", "conditions": "1 µM", "quantity": "remaining binding", "result": "97%"}
{"Structure (SMILES)": "CN1CCN(C(=O)c2ccc(NC(=O)Nc3ccc(N(C)c4ccnc(Nc5ccc(CS(C)(=O)=O)cc5)n4)cc3)cc2)CC1", "target": "LRRK2", "test": "binding", "conditions": "1 µM", "quantity": "remaining binding", "result": "74%"}
{"Structure (SMILES)": "Cc1cc(O)c(-c2ccc([C@@H](C)CN(C)C)cc2)c2c1[nH]c(=O)c1sccc12", "target": "LRRK2", "test": "enzyme activity, inhibitor", "conditions": "0.1 µM", "quantity": "inhibition", "result": "-15.8%"}
{"Structure (SMILES)": "C#Cc1cc(-c2cc(Nc3nc(N[C@@H](C)c4ccc(F)cn4)ncc3Cl)n[nH]2)ccc1C=O", "target": "LRRK2 G2019S", "test": "enzyme activity, inhibitor", "conditions": "0.2 µM", "quantity": "inhibition", "result": "23%"}
{"Structure (SMILES)": "CCCCC(=O)Nc1ccc(-c2ccc3ncn(CCC)c(=O)c3c2)cn1", "target": "LRRK2 G2019S", "test": "binding, competition with immobilised ligand", "conditions": "0.5 µM", "quantity": "remaining binding", "result": "100%"}
{"Structure (SMILES)": "CNS(=O)(=O)c1ccc(Nc2ncc(C(F)(F)F)c(N3CCC[C@](C)(O)C3)n2)c(C)c1", "target": "LRRK2 G2019S", "test": "binding, competition with immobilised ligand", "conditions": "1 µM", "quantity": "remaining binding", "result": "13%"}
{"Structure (SMILES)": "Cc1ccc(NC(=O)c2ccnc(C(F)(F)F)c2)cc1-c1cc(OCCO)nc(N2CCOCC2)c1", "target": "LRRK2 G2019S", "test": "binding", "conditions": "1 µM", "quantity": "remaining binding", "result": "100%"}
{"Structure (SMILES)": "CC(C)S(=O)(=O)c1ccc2nccc(Nc3ccc4sc(C5CCCC5)nc4c3)c2c1", "target": "LRRK2", "test": "enzyme activity, inhibitor", "conditions": "1 µM", "quantity": "activity vs control", "result": "120%"}
{"Structure (SMILES)": "C1=C/COCc2cc(ccc2OCCN2CCCC2)Nc2nccc(n2)-c2cccc(c2)COC/1", "target": "LRRK2 G2019S", "test": "binding", "conditions": "0.1 µM", "quantity": "remaining binding", "result": "100%"}
{"Structure (SMILES)": "Cc1cc(S(=O)(=O)N[C@H]2CC[C@H](CN3CCN(c4ccc(C5CCC(=O)NC5=O)cc4F)CC3)CC2)ccc1Nc1ncc(C(F)(F)F)c(N2CCC[C@](C)(O)C2)n1 (stereo partly drawn)", "target": "LRRK2", "test": "binding, competition with immobilised ligand", "conditions": "1 µM", "quantity": "remaining binding", "result": "6.6%"}
{"Structure (SMILES)": "C=CC(=O)N1CCC([C@@H]2CCNc3c(C(N)=O)c(-c4ccc(Oc5ccccc5)cc4)nn32)CC1", "target": "LRRK2 G2019S", "test": "enzyme activity, inhibitor", "conditions": "1 µM", "quantity": "inhibition", "result": "0%"}
